The values that follow come from ChEMBL document CHEMBL4732262, “Identification of two novel thiophene analogues as inducers of autophagy mediated cell death in breast cancer cells” (Bioorg Med Chem, 2021).

Active and inactive are the calls of the source. The rule behind the calls is not given here. A value given as a limit tells only on which side of the number the result lay.

Assay [1] relates to MCF7. As to the kind of experiment: Cytotoxicity against human MCF7 cells assessed as reduction in cell viability after 24 hrs by MTT assay. It is filed as functional, cell-based. Conditions: MCF7, 24 h. The method, boiled down:
(§1)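 Cells seeded ~5 × 10^3 per well in 96-well plates, exposed to 0–40 µM for 24 h. MTT added at 0.5 mg/ml for 3 h, formazan dissolved in DMSO, absorbance read at 540 nm. IC50 taken from plotted curves. Duplicate wells, two independent repeats. MCF7 grown in DMEM, MDA-MB-231 in RPMI, both with 10% FBS at 37 °C and 5% CO2.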

Assay [2] relates to MDA-MB-231. Description: Cytotoxicity against human MDA-MB-231 cells assessed as reduction in cell viability after 24 hrs by MTT assay. It is filed as functional, cell-based. The conditions noted are these: MDA-MB-231, 24 h. The method, boiled down: as §1
Background: Tetrazolium assays rely on reduction of a dye to a coloured formazan, in cell work by metabolically active cells.

The test system of assay [3] is MDA-MB-231. Description: Induction of apoptosis in human MDA-MB-231 cells assessed as early apoptotic cells at 2.5 uM after 24 hrs by annexin V-FITC/Propidium iodide staining based flow cytometric analysis (reference value: 1.54%). It is filed as functional. For orientation: Flow cytometry measures light scatter and fluorescence of single cells or particles in a stream.

Assay [4] has as its system MDA-MB-231. Description: Induction of apoptosis in human MDA-MB-231 cells assessed as morphological changes at 2.5 uM after up to 24 hrs by phase contrast microscopic method. It is filed as functional, cell-based. The conditions noted are these: time hrs <=24. In outline: (§2)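 ~5 × 10^4 cells in 6-well plates, either DMSO control or 2.5 µM. Morphology imaged at 0, 6, 12 and 24 h.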

The test system of assay [5] is MDA-MB-231. Description: Induction of apoptosis in human MDA-MB-231 cells assessed as reduction in size of cells at 2.5 uM by phase contrast microscopic method. It is filed as functional, cell-based. Conditions: time 6-24 hrs, TDE = time-dependent effect. In outline:
as §2

The subject of assay [6] is MCF7. Description: Induction of apoptosis in human MCF7cells assessed as reduction in size of cells at 2.5 uM by phase contrast microscopic method. It is filed as functional, cell-based. The conditions noted are these: time 6-24 hrs, TDE = time-dependent effect. The method, boiled down: as §2
For assay [7], the system named is MCF7. As to the kind of experiment: Induction of apoptosis in human MCF7 cells at 2.5 uM after 24 hrs by annexin V-FITC/Propidium iodide staining based flow cytometric analysis relative to tanshinone-1. It is filed as functional.
In assay [8] the test system is MCF7. As to the kind of experiment: Induction of apoptosis in human MCF7 cells at 2.5 uM after 24 hrs by annexin V-FITC/Propidium iodide staining based flow cytometric analysis relative to tanshinone-2A. It is filed as functional.
The test system of assay [9] is MDA-MB-231. As to the kind of experiment: Induction of apoptosis in human MDA-MB-231 cells at 2.5 uM after 24 hrs by annexin V-FITC/Propidium iodide staining based flow cytometric analysis relative to tanshinone-2A. It is filed as functional.
Assay [10] deals with MDA-MB-231. Description: Induction of apoptosis in human MDA-MB-231 cells assessed as increase in cleaved PARP level at 2.5 uM after r24 hrs by Western blot analysis. It is filed as functional, cell-based. The conditions noted are these: time 24.0 hrs. The method, boiled down: (§3)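 MCF7 or MDA-MB-231 cells given 2.5 µM or DMSO for 24 h, then lysed in RIPA buffer. Immunoblots probed overnight at 4 °C, followed by infrared-labelled secondary antibody for 1 h at 37 °C. Bands imaged and quantified densitometrically, with GAPDH as loading control. Representative of two independent experiments.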

The subject of assay [11] is MCF7. Description: Induction of apoptosis in human MCF7 cells assessed as change in Bak1 protein expression at 2.5 uM after 24 hrs by Western blot analysis. It is filed as functional, cell-based. In outline:
as §3

For assay [12], the system named is MCF7. Description: Induction of apoptosis in human MCF7 cells assessed as change in Bcl-xL protein expression at 2.5 uM after 24 hrs by Western blot analysis. It is filed as functional, cell-based. In outline: as §3
On the technique in general: In western blotting, separated proteins are transferred to a membrane and probed.

Assay [13] deals with MCF7. As to the kind of experiment: Induction of autophagy in human MCF7 cells assessed as increase in p62 degradation at 2.5 uM after 24 hrs by Western blot analysis. It is filed as functional, cell-based. In outline:
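MCF7 cells (~5 × 10^6) left untreated (DMSO control) or exposed to 2.5 µM compound for 24 h. Lysed in RIPA buffer, probed overnight at 4 °C, then given infrared-tagged secondary antibodies for 1 h at 37 °C and imaged by infrared scanning. LC3-II/I ratio and p62 taken by densitometry with GAPDH as loading control. Two independent experiments.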

In assay [14] the test system is MCF7. Description: Induction of autophagy in human MCF7 cells assessed as increase in ATG16L1 mRNA expression at 2.5 uM after 24 hrs by RT-PCR analysis. It is filed as functional, cell-based. The method, boiled down: (§4)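 MCF7 cells given 2.5 µM or DMSO for 24 h. Total RNA extracted with TRIzol and reverse-transcribed, then SYBR Green qPCR across 34 autophagy-regulatory genes (95 °C 10 min; 40 cycles of 95 °C 15 s and 60 °C 1 min). Relative expression by 2^-ΔΔCt against housekeeping genes and DMSO control, shown as log2. Two independent experiments.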

Assay [15] concerns MCF7. As to the kind of experiment: Induction of autophagy in human MCF7 cells assessed as increase in GABARAPL1 mRNA expression at 2.5 uM after 24 hrs by RT-PCR analysis. It is filed as functional, cell-based. In outline:
as §4

Assay [16] relates to MCF7. As to the kind of experiment: Induction of autophagy in human MCF7 cells assessed as increase in GADD34 mRNA expression at 2.5 uM after 24 hrs by RT-PCR analysis. It is filed as functional, cell-based.
Assay [17] has as its system MCF7. Description: Induction of autophagy in human MCF7 cells assessed as increase in PPP1R15A mRNA expression at 2.5 uM after 24 hrs by PCR microarray analysis. It is filed as functional, cell-based. The method, boiled down:
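MCF7 cells (~10 × 10^6) were treated with 2.5 µM compound or DMSO for 24 h. Total RNA was converted to cDNA and run on an Unfolded Protein Response RT2 Profiler PCR array. Log2 fold change was computed by 2^-ΔΔCt against control cells, normalized to the mean of ACTB, B2M, GAPDH, HPRT1 and RPLPO.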

In assay [18] the test system is MCF7. Description: Induction of autophagy in human MCF7 cells assessed as increase in ATF4 protein expression at 2.5 uM after 24 hrs by Western blot analysis. It is filed as functional, cell-based. The method, boiled down:
as §3

Assay [19] concerns MCF7. As to the kind of experiment: Induction of autophagy in human MCF7 cells expressing GFP-LC3 assessed as distinct puncta pattern at 2.5 uM after 24 hrs by live-cell confocal microscopic analysis. It is filed as functional, cell-based. In outline: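 MCF7 cells (~1 × 10^6) at 70% confluency on glass-bottom dishes were transiently transfected with GFP-LC3 (Lipofectamine 3000). 24 h later they received 2.5 µM compound or DMSO for another 24 h. Nuclei were stained with Hoechst 33342 and lysosomes with LysoTracker Red DND-99, then imaged by live-cell confocal microscopy. LC3 puncta were counted in at least 10 cells from 3 fields. Two independent experiments.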

The subject of assay [20] is MCF7. Description: Cytotoxicity against human MCF7 cells assessed as reduction in cell viability at 25 to 100 uM after 24 hrs in presence of chloroquine by MTT assay. It is filed as functional, cell-based. Conditions: dose 25-100 µM. The method, boiled down: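 ~0.5 × 10^5 cells per well in six-well plates given 2.5 µM test agent together with chloroquine at 25, 50 or 100 µM, 24 h at 37 °C in humidified CO2. Viability read by MTT. Duplicate assays from two independent experiments, shown with SD.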

The subject of assay [21] is MCF7. As to the kind of experiment: Induction of autophagy in human MCF7 cells assessed as LC3-2 to LC3-1 protein ratio at 2.5 uM after 24 hrs by Western blot analysis (reference value: 0.22 to 0.8). It is filed as functional.
For assay [22], the system named is MCF7. Description: Induction of autophagy in human MCF7 cells assessed as LC3-2 to LC3-1 protein ratio at 5 uM after 24 hrs by Western blot analysis (reference value: 0.22 to 0.8). It is filed as functional.
For a further assay, the system named is MCF7 (Homo sapiens). As to the kind of experiment: Induction of apoptosis in human MCF7 cells assessed as increase in cell death at 2.5 uM after 24 hrs by EtBr/AO staining based fluorescence microscopic method relative to tanshinone-2A.

What is called IC50 is the concentration that gives 50% inhibition. On to `O=C1C(=O)c2sccc2-c2ccccc21`, for which the half-maximal inhibitory concentration (IC50) was found to be 1860 nM in the assay with MCF7 [1] and 2960 nM with MDA-MB-231 [2]. Besides, the values for the Activity in the assay on MDA-MB-231 [3], with MDA-MB-231 [5] and with MCF7 [6] were 24.7%, “Tde” and “Tde”, respectively. Besides, the result in the assay with MDA-MB-231 [4], in the assay with MDA-MB-231 [10], in the assay on MCF7 [13], in the assay with MCF7 [14], in the assay with MCF7 [15] and with MCF7 [16] was Active. Besides, the result in the assay on MCF7 [17], in the assay on MCF7 [18] and in the assay with MCF7 [19] was Active. For the same compound, the “fold change (FC)” value in the assay on MCF7 [7] is “>=2”; with MCF7 [8] it was “>=2”; with MDA-MB-231 [9], “>=2”; in the assay on MCF7 (Homo sapiens) it was 2. The result in the assay on MCF7 [11], with MCF7 [12] and in the assay on MCF7 [20] was inactive. For the same compound, the Ratio with MCF7 [21] was 7.14; in the assay on MCF7 [22], 11.4.

On to `O=C1C(=O)c2ccsc2-c2ccccc21`, for which the IC50 in the assay with MCF7 [1] was 1940 nM; in the assay with MDA-MB-231 [2], 2600 nM. Also, the Activity in the assay with MDA-MB-231 [3] is 11.9%; in the assay with MDA-MB-231 [5] it was “Tde”; in the assay with MCF7 [6], “Tde”. Also, the outcome with MDA-MB-231 [4], in the assay with MDA-MB-231 [10], in the assay on MCF7 [13], in the assay on MCF7 [14], with MCF7 [15] and in the assay on MCF7 [16] was Active. Besides, the outcome in the assay with MCF7 [17], with MCF7 [18] and in the assay on MCF7 [19] was Active. Besides, the “fold change (FC)” value in the assay with MCF7 [7] is “>=2”; in the assay with MCF7 [8], “>=2”; in the assay with MDA-MB-231 [9], “>=2”; in the assay with MCF7 (Homo sapiens) it was 2. Besides, the outcome in the assay on MCF7 [11], with MCF7 [12] and in the assay on MCF7 [20] was inactive. Further, the results for the Ratio with MCF7 [21] and in the assay with MCF7 [22] were 16.3 and 34.1, respectively.
